{"source": "ChEMBL document CHEMBL4304756", "about": "“Second-Generation Tryptamine Derivatives Potently Sensitize Colistin Resistant Bacteria to Colistin” (ACS Med Chem Lett, 2019)", "key": {"Acinetobacter baumannii [1]": {"test_system": "Acinetobacter baumannii", "experiment": "Potentiation of colistin-induced antibacterial activity against Acinetobacter baumannii 17978 harbouring mcr-1 gene assessed as colistin MIC at 50 uM incubated for 16 hrs by broth microdilution method (reference value: 16 ug/ml)", "type": "functional", "conditions": "Acinetobacter baumannii, 17978, 16 h"}, "Klebsiella pneumoniae [2]": {"test_system": "Klebsiella pneumoniae", "experiment": "Potentiation of colistin-induced antibacterial activity against Klebsiella pneumoniae C3 assessed as reduction in colistin MIC at 7.5 uM incubated for 16 hrs by broth microdilution method (reference value: 512 ug/ml)", "type": "functional", "conditions": "C3, 16 h", "method_in_brief": "(§1)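 Colistin MIC was measured against chromosomally colistin-resistant strains (K. pneumoniae B9, C3; A. baumannii 4106, among four strains) with adjuvant at fixed levels from 20 μM down to 7.5 μM. Fold reduction was reported against colistin alone, with the CLSI breakpoint taken as ≤2 μg/mL.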"}, "Klebsiella pneumoniae [3]": {"test_system": "Klebsiella pneumoniae", "experiment": "Potentiation of colistin-induced antibacterial activity against Klebsiella pneumoniae B9 assessed as reduction in colistin MIC at 10 uM incubated for 16 hrs by broth microdilution method (reference value: 512 ug/ml)", "type": "functional", "conditions": "B9, 16 h", "method_in_brief": "as §1"}, "[4]": {"experiment": "Cytotoxicity against mouse 4T1 cells assessed as reduction in cell viability in presence of 1 ug/ml colistin incubated for 18 hrs by MTT assay", "type": "cell-based", "method_in_brief": "(§2)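 4T1 mouse mammary tumor cells exposed to compound for 18 h, alone or together with colistin at 1 μg/mL. Medium then aspirated and replaced with 0.5 mg/mL MTT in culture medium for colorimetric viability read-out. CT50 taken as the concentration giving 50% cell viability.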"}, "Escherichia coli [5]": {"test_system": "Escherichia coli", "experiment": "Potentiation of colistin-induced antibacterial activity against Escherichia coli YD626 harbouring mcr-1 gene assessed as reduction in colistin MIC at 5 uM incubated for 16 hrs by broth microdilution method (reference value: 8 ug/ml)", "type": "functional", "conditions": "YD626, 16 h", "method_in_brief": "(§3)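 For the dose-response, colistin MIC was measured against mcr-1 plasmid-bearing E. coli, K. pneumoniae and A. baumannii while the adjuvant concentration was lowered stepwise (30, 15 μM, down to 5 μM). The aim was to find where the MIC rose above the 2 μg/mL CLSI susceptibility breakpoint.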"}, "Escherichia coli [6]": {"test_system": "Escherichia coli", "experiment": "Potentiation of colistin-induced antibacterial activity against Escherichia coli YD626 assessed as colistin MIC at 50 uM incubated for 16 hrs by broth microdilution method (reference value: 1 ug/ml)", "type": "functional", "conditions": "YD626, 16 h"}, "Klebsiella pneumoniae [7]": {"test_system": "Klebsiella pneumoniae", "experiment": "Potentiation of colistin-induced antibacterial activity against Klebsiella pneumoniae C3 assessed as reduction in colistin MIC at 10 uM incubated for 16 hrs by broth microdilution method (reference value: 512 ug/ml)", "type": "functional", "conditions": "C3, 16 h"}, "Acinetobacter baumannii [8]": {"test_system": "Acinetobacter baumannii", "experiment": "Antivirulence activity in Acinetobacter baumannii 4106 infected Galleria mellonella larvae model assessed as survival rate at 50 mg/kg measured at 24 hrs interval over 4 days", "type": "functional", "method_in_brief": "(§4)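 A. baumannii 4106 was given to Galleria mellonella larvae at 6 × 10^5 CFU, the lethal inoculum found by dose escalation. Larvae were treated with colistin 50 mg/kg, adjuvant 50 mg/kg, colistin plus adjuvant (50 mg/kg each), or tigecycline 100 mg/kg as positive control. Survival was scored out to day 4.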"}, "Klebsiella pneumoniae [9]": {"test_system": "Klebsiella pneumoniae", "experiment": "Potentiation of colistin-induced antibacterial activity against Klebsiella pneumoniae C3 assessed as reduction in colistin MIC at 20 uM incubated for 16 hrs by broth microdilution method (reference value: 512 ug/ml)", "type": "functional", "conditions": "C3, 16 h", "method_in_brief": "as §1"}, "Acinetobacter baumannii [10]": {"test_system": "Acinetobacter baumannii", "experiment": "Potentiation of colistin-induced antibacterial activity against Acinetobacter baumannii 4106 assessed as reduction in colistin MIC at 10 uM incubated for 16 hrs by broth microdilution method (reference value: 1024 ug/ml)", "type": "functional", "conditions": "Acinetobacter baumannii, 4106, 16 h"}, "Acinetobacter baumannii [11]": {"test_system": "Acinetobacter baumannii", "experiment": "Potentiation of colistin-induced antibacterial activity against Acinetobacter baumannii 3941 assessed as reduction in colistin MIC at 10 uM incubated for 16 hrs by broth microdilution method (reference value: 512 ug/ml)", "type": "functional", "conditions": "Acinetobacter baumannii, 3941, 16 h"}, "Klebsiella pneumoniae [12]": {"test_system": "Klebsiella pneumoniae", "experiment": "Potentiation of colistin-induced antibacterial activity against Klebsiella pneumoniae C3 assessed as reduction in colistin MIC at 5 uM incubated for 16 hrs by broth microdilution method (reference value: 512 ug/ml)", "type": "functional", "conditions": "C3, 16 h"}, "Klebsiella pneumoniae [13]": {"test_system": "Klebsiella pneumoniae", "experiment": "Potentiation of colistin-induced antibacterial activity against Klebsiella pneumoniae 2210291 harbouring mcr-1 gene assessed as reduction in colistin MIC at 5 uM incubated for 16 hrs by broth microdilution method (reference value: 16 ug/ml)", "type": "functional", "conditions": "Klebsiella pneumoniae, 2210291, 16 h", "method_in_brief": "as §3"}, "Acinetobacter baumannii [14]": {"test_system": "Acinetobacter baumannii", "experiment": "Potentiation of colistin-induced antibacterial activity against Acinetobacter baumannii 17978 assessed as colistin MIC at 50 uM incubated for 16 hrs by broth microdilution method (reference value: 2 ug/ml)", "type": "functional", "conditions": "Acinetobacter baumannii, 17978, 16 h"}, "Acinetobacter baumannii [15]": {"test_system": "Acinetobacter baumannii", "experiment": "Potentiation of colistin-induced antibacterial activity against Acinetobacter baumannii 4106 assessed as reduction in colistin MIC at 20 uM incubated for 16 hrs by broth microdilution method (reference value: 1024 ug/ml)", "type": "functional", "conditions": "Acinetobacter baumannii, 4106, 16 h"}, "[16]": {"experiment": "Cytotoxicity against mouse 4T1 cells assessed as reduction in cell viability incubated for 18 hrs by MTT assay", "type": "cell-based", "method_in_brief": "as §2"}, "Acinetobacter baumannii [17]": {"test_system": "Acinetobacter baumannii", "experiment": "Potentiation of colistin-induced antibacterial activity against Acinetobacter baumannii 4106 assessed as reduction in colistin MIC at 5 uM incubated for 16 hrs by broth microdilution method (reference value: 1024 ug/ml)", "type": "functional", "conditions": "Acinetobacter baumannii, 4106, 16 h"}, "Acinetobacter baumannii [18]": {"test_system": "Acinetobacter baumannii", "experiment": "Potentiation of colistin-induced antibacterial activity against Acinetobacter baumannii 17978 harbouring mcr-1 gene assessed as colistin sensitization activity in presence of Tween 80 at 30 uM incubated for 16 hrs by broth microdilution method", "type": "functional, organism-based", "method_in_brief": "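To exclude nonspecific aggregation, colistin resensitization of A. baumannii 17978+mcr-1 was run with adjuvant at 30 μM, with and without 0.01% Tween 80.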"}, "Acinetobacter baumannii [19]": {"test_system": "Acinetobacter baumannii", "experiment": "Potentiation of colistin-induced antibacterial activity against Acinetobacter baumannii 17978 harbouring mcr-1 gene assessed as colistin sensitization activity at 30 uM incubated for 16 hrs by broth microdilution method", "type": "functional, organism-based"}, "Acinetobacter baumannii [20]": {"test_system": "Acinetobacter baumannii", "experiment": "Antivirulence activity in Acinetobacter baumannii 4106 infected Galleria mellonella larvae model assessed as survival rate in presence of colistin at 50 mg/kg measured at 24 hrs interval over 4 days (reference value: 7 %)", "type": "functional", "method_in_brief": "as §4"}, "Klebsiella pneumoniae [21]": {"test_system": "Klebsiella pneumoniae", "experiment": "Potentiation of colistin-induced antibacterial activity against Klebsiella pneumoniae 2210291 harbouring mcr-1 gene assessed as colistin MIC at 50 uM incubated for 16 hrs by broth microdilution method (reference value: 16 ug/ml)", "type": "functional", "conditions": "Klebsiella pneumoniae, 2210291, 16 h"}, "Escherichia coli [22]": {"test_system": "Escherichia coli", "experiment": "Potentiation of colistin-induced antibacterial activity against Escherichia coli YD626 harbouring mcr-1 gene assessed as colistin MIC at 50 uM incubated for 16 hrs by broth microdilution method (reference value: 8 ug/ml)", "type": "functional", "conditions": "YD626, 16 h"}, "Escherichia coli [23]": {"test_system": "Escherichia coli", "experiment": "Potentiation of colistin-induced antibacterial activity against Escherichia coli YD626 harbouring mcr-1 gene assessed as reduction in colistin MIC at 15 uM incubated for 16 hrs by broth microdilution method", "type": "functional, organism-based", "method_in_brief": "as §3"}, "Acinetobacter baumannii [24]": {"test_system": "Acinetobacter baumannii", "experiment": "Potentiation of colistin-induced antibacterial activity against Acinetobacter baumannii 3941 assessed as reduction in colistin MIC at 7.5 uM incubated for 16 hrs by broth microdilution method (reference value: 512 ug/ml)", "type": "functional", "conditions": "Acinetobacter baumannii, 3941, 16 h"}, "Klebsiella pneumoniae [25]": {"test_system": "Klebsiella pneumoniae", "experiment": "Potentiation of colistin-induced antibacterial activity against Klebsiella pneumoniae B9 assessed as reduction in colistin MIC at 15 uM incubated for 16 hrs by broth microdilution method (reference value: 512 ug/ml)", "type": "functional", "conditions": "B9, 16 h"}, "Acinetobacter baumannii [26]": {"test_system": "Acinetobacter baumannii", "experiment": "Potentiation of colistin-induced antibacterial activity against Acinetobacter baumannii 17978 harbouring mcr-1 gene assessed as reduction in colistin MIC at 5 uM incubated for 16 hrs by broth microdilution method (reference value: 16 ug/ml)", "type": "functional", "conditions": "Acinetobacter baumannii, 17978, 16 h", "method_in_brief": "as §3"}}, "note": "The source made the active and inactive calls. No cut-off for these calls is given here."}
{"smiles": "O=C(NCCc1c[nH]c2ccc(Br)cc12)Nc1cc(Cl)c(Br)c(Cl)c1", "values": [{"measurement": "MIC", "setting": "Acinetobacter baumannii [1]", "value": 0.5, "unit": "µg/mL"}, {"measurement": "MIC", "setting": "Klebsiella pneumoniae [2]", "value": 2, "unit": "µg/mL"}, {"measurement": "MIC", "setting": "Klebsiella pneumoniae [3]", "value": "≤ 0.25", "unit": "µg/mL"}, {"measurement": "CC50 at 18 h", "setting": "[4]", "value": 64.9, "unit": "µM"}, {"measurement": "MIC", "setting": "Escherichia coli [5]", "value": 1, "unit": "µg/mL"}, {"measurement": "MIC", "setting": "Escherichia coli [6]", "value": 0.25, "unit": "µg/mL"}, {"measurement": "MIC", "setting": "Klebsiella pneumoniae [7]", "value": 1, "unit": "µg/mL"}, {"measurement": "Activity", "setting": "Acinetobacter baumannii [8]", "value": 0, "unit": "%"}, {"measurement": "MIC", "setting": "Klebsiella pneumoniae [9]", "value": 0.5, "unit": "µg/mL"}, {"measurement": "MIC", "setting": "Acinetobacter baumannii [10]", "value": 1, "unit": "µg/mL"}, {"measurement": "MIC", "setting": "Acinetobacter baumannii [11]", "value": 4, "unit": "µg/mL"}, {"measurement": "MIC", "setting": "Klebsiella pneumoniae [12]", "value": 4, "unit": "µg/mL"}, {"measurement": "MIC", "setting": "Klebsiella pneumoniae [13]", "value": 2, "unit": "µg/mL"}, {"measurement": "MIC", "setting": "Acinetobacter baumannii [14]", "value": 0.5, "unit": "µg/mL"}, {"measurement": "MIC", "setting": "Acinetobacter baumannii [15]", "value": "≤ 0.5", "unit": "µg/mL"}, {"measurement": "CC50 at 18 h", "setting": "[16]", "value": 94.1, "unit": "µM"}, {"measurement": "MIC", "setting": "Acinetobacter baumannii [17]", "value": 4, "unit": "µg/mL"}, {"measurement": "Activity", "setting": "Acinetobacter baumannii [18]", "value": "Active"}, {"measurement": "Activity", "setting": "Acinetobacter baumannii [19]", "value": "Active"}, {"measurement": "Activity", "setting": "Acinetobacter baumannii [20]", "value": 47, "unit": "%"}, {"measurement": "MIC", "setting": "Klebsiella pneumoniae [21]", "value": 0.5, "unit": "µg/mL"}, {"measurement": "MIC", "setting": "Escherichia coli [22]", "value": 1, "unit": "µg/mL"}, {"measurement": "Activity", "setting": "Escherichia coli [23]", "value": "Active"}, {"measurement": "MIC", "setting": "Acinetobacter baumannii [24]", "value": 16, "unit": "µg/mL"}, {"measurement": "MIC", "setting": "Klebsiella pneumoniae [25]", "value": "≤ 0.25", "unit": "µg/mL"}, {"measurement": "MIC", "setting": "Acinetobacter baumannii [26]", "value": 1, "unit": "µg/mL"}]}
